# Source: PubChem
# Sampled rows, rich in hits. Any-hit rate of the full collection: about 1.9%.
# Rin1-Abl PPI inh – inhibitors of Rin1-Abl protein binding, primary screen, biochemical, TR-FRET; Tyrosine-protein kinase ABL1 (Homo sapiens) + Ras and Rab interactor 1 (Homo sapiens), …; inhibition, % at 7.35 µM; actives 0.4% (n = 360,000); AID 588664, 2011; in the data active = inhibition above about 5%, passing the limit was not always enough
# TDP2 inh – human TDP2 enzyme inhibitors, primary screen, biochemical, epi absorbance, recombinant enzyme; actives 0.34% (n = 370,000); inhibition, % at 12.8 µM; T5PNP hydrolysis, p-nitrophenol absorbance 415 nm;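 active = inhibition above the mean of all tested compounds plus 3 SD, set per campaign, cut at about 25% in these data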;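 also: 0% = DMSO with enzyme and 100% = buffer with substrate but no TDP2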
#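 Evaluation: % inhibition relative to enzyme-containing and enzyme-free wells. Material: recombinant human TDP2. Benchmarks: enzyme-free and DMSO wells. Timing: enzyme reaction with compound for 2 h at 37 °C. Compound dosing: 12.8 µM only. Measured by: p-Nitrophenol epi absorbance. Reagent: T5PNP substrate at 5 mM, a TopII-DNA adduct mimic. Replication: single well per compound.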
# LEDGF integ inh – blockers of LEDGF/p75-dependent integrase strand transfer – biochemical, TR-FRET, high throughput, primary screen | HIV-1 integrase (with human LEDGF/p75) | TR-FRET IN-LEDGF/p75 DNA integration, Eu/Cy5 | inhibition, % at 3.7 µM | actives 0.64% (n = 370,000) | AID 743269, 2014;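 active = inhibition above the screen-wide mean plus 3 SD, cut at about 13% in these data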;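 also: signal is the Cy5 over europium emission ratio at 671 and 618 nm; 0% = plate median of compound wells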
# MBD2 DNA inh – inhibitors of MBD2 binding to methylated DNA, primary screen, biochemical, TR-FRET, DNA-binding domain, human | inhibition, % at 4.4 µM | Methyl-CpG-binding domain protein 2 (Homo sapiens), Q9UBB5 | MBD2 binding to methylated oligonucleotide | actives 0.31% (n = 370,000) | AID 686964, 2013; in the data active = inhibition above about 13%
# Target sequence (Q9UBB5 whole entry, looked up, the tested form may be a part): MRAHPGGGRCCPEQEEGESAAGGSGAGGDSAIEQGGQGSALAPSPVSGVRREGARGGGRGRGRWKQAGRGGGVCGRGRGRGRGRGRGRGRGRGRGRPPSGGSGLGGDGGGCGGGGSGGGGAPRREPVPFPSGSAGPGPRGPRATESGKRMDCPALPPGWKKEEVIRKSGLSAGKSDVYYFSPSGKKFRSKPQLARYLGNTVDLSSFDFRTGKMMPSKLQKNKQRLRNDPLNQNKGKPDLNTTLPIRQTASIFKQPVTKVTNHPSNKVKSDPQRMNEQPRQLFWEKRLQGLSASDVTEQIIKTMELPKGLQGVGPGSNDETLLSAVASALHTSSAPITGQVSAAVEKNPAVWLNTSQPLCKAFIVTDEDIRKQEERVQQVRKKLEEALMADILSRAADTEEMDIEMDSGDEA
# UHRF1 binding – UHRF1 methylated DNA binding inhibitors, primary screen, counter-screen for MBD2 inhibitor project, biochemical, TR-FRET, human UHRF1, single concentration; E3 ubiquitin-protein ligase UHRF1 (Homo sapiens), Q96T88; inhibition, % at 4.4 µM; AID 687016, 2013; UHRF1 binding to methylated oligo; actives 0.75% (n = 370,000); in the data active = inhibition above about 21%;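 also: UHRF1 SRA domain binding a hemimethylated CpG hairpin DNA probe; 0% = median of test compound wells and 100% = reference inhibitor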
# The depositor's hits bear a star; nt = no result shown.
SMILES,Rin1-Abl PPI inh,TDP2 inh,LEDGF integ inh,MBD2 DNA inh,UHRF1 binding
COc1ccccc1-c1c(C)nn2c(N3CCN(c4ccccc4OC)CC3)cc(C)nc12,-1,7,-3,1,26*
Cc1ccc(Cn2cc(COC(=O)N3CCCC3)nn2)cc1,nt,16,3,7,5
CCCc1ccc(C(=O)NNc2ccc(F)cc2)cc1,-1,-12,1,3,4
Nc1c(C(=O)NC2CC2)sc2nc3c(c(-c4ccco4)c12)CC/C3=C/c1ccco1,13*,nt,nt,nt,nt
CC1=C(C(=O)N(C)C)CC(CC(=O)NCCCN(C)C)C(=O)N1CCCN1CCCC1=O (configuration not stated),7,-5,-2,3,24*
c1coc(-c2cnc3ccccc3n2)c1,-6,5,4,-6,-8
O=C(NC(Cc1ccccc1)C(=O)O)/C(=C/c1ccccc1)NC(=O)c1ccccc1 (configuration not stated),2,-2,1,10,9
COc1ccc(C2Nc3ccccc3C(=O)N2NS(=O)(=O)c2ccc(C)cc2)c(OC)c1 (configuration not stated),0,11,2,1,3
C=CCN(CC=C)C(=S)NC(=O)c1ccc(OC)cc1,5,3,-1,0,-2
Cc1ccc2c(c1)-c1c(cnn1CC(=O)NCCc1ccc(Cl)cc1)CO2,nt,-1,-3,2,1
CCOc1cc(C(=O)N/N=C/c2ccoc2)cc(OCC)c1OCC,-2,1,-1,2,-2
COc1ccc(C2SCC(=O)N2c2ccccc2)cc1 (configuration not stated),-4,-5,-1,11,22*
CCCCOc1ccc(S(=O)(=O)n2c(C)nc3ccccc32)cc1,-3,2,-3,0,43*
Cc1cn(-c2cc(NC(=O)c3ccc(C)c(Nc4nccc(-c5cccnc5)n4)c3)cc(C(F)(F)F)c2)cn1,nt,7,-1,1,0
Nc1nc2ncccc2cc1C(=O)C1=C(c2ccccc2)Cc2ccccc21,nt,7,3,4,-1
CCOC(=O)[C@]12CCCCC/C=C\1N(CCc1ccc(Cl)cc1)C(=O)[C@H]2CC(=O)NCc1ccc(OC)c(OC)c1,nt,2,5,-5,-2
COc1ccc(C(=O)Nc2ccc(NC(=O)c3ccco3)cc2)cc1,-1,3,4,-1,-1
Cc1[nH]c(=O)[nH]c(=O)c1S(=O)(=O)NCCc1ccc(S(N)(=O)=O)cc1,-2,12,0,5,21*
O=C(NCCc1ccccc1F)c1ccc2c(c1)ncn2C1CCCCC1,nt,-3,-5,-1,0
CCCOc1cccc(C(=O)NCCCNC(=O)c2ccccn2)c1,2,6,1,0,48*
C#CCNC(=O)C[C@H]1C[C@@]2(C(=O)OCC)CCCC3=C2N(CCC3)C1=O,nt,4,-6,2,0
CCCn1c(N)c(N(CCOC)C(=O)c2ccc(N(C)S(=O)(=O)c3ccc(C)cc3)cc2)c(=O)[nH]c1=O,-1,5,0,-3,96*
O=C(NNC(=O)C1CCN(Cc2ccc(F)cc2Cl)CC1)Nc1ccc([N+](=O)[O-])cc1,1,0,6,-2,29*
Cc1ccc(NC(=O)CN2C(=O)N/C(=C\c3cccn3-c3cccc(C(=O)O)c3)C2=O)cc1,2,nt,nt,nt,nt
COC(=O)[C@H](C(C)C)N(CCc1cn(CC2CCCCC2)nn1)S(=O)(=O)c1ccc(F)cc1Br,nt,-9,3,-4,-2
SMILES,Rin1-Abl PPI inh,TDP2 inh,LEDGF integ inh,MBD2 DNA inh,UHRF1 binding
CC(C)CCN1CCC(CN2C(=O)C(=O)NC[C@@H]2CC(C)C)CC1,3,0,-1,-1,1
COc1cccc(C(=O)Nc2ccccc2-c2ccccc2)c1,-1,-24,7,8,22*
CCOC(=O)c1c(C)[nH]c(C)c1C(=O)CSc1nc2ccccc2c(=O)n1-c1ccccc1C,1,8,3,11,21*
Nc1cc(=O)[nH]c(SCC(=O)Nc2ccc([N+](=O)[O-])cc2)n1,-1,8,-7,-1,2
CS(=O)(=O)N1CCc2cc(C(=O)N3CCN(c4ccccc4F)CC3)ccc21,4,-5,4,5,23*
COC(=O)c1sc(S(=O)(=O)N2CCC(C)CC2)c(C(=O)OC)c1C,-1,1,-4,-3,24*
COc1cc2c(cc1OC)C(C)=NC1(CCCCC1)C2,-2,3,-2,-1,1
CCOC(=O)N1CCC2(CC1)NCCc1c2[nH]c2ccccc12,0,4,0,-3,25*
CC(=O)[C@@]1(O)Cc2c(O)c3c(c(O)c2[C@H](O[C@H]2C[C@H](N)[C@H](O)[C@H](C)O2)C1)C(=O)c1ccccc1C3=O,-14,12,0,106*,95*
O=C(NCc1cc(Cl)cc(Cl)c1)c1ccc2nc([C@@H]3O[C@H](CO)[C@H](O)[C@H](O)[C@H]3O)[nH]c2c1,2,2,-3,-2,3
N#Cc1ccc2nc(-c3ccc(CN4CCC5(CC4)CNc4ccccc45)cc3)c(-c3ccccc3)nc2c1,nt,-14,3,3,2
CCOc1ccccc1NC(=O)COC(=O)C1CC1,1,16,2,11,23*
Cc1cc(Cl)ccc1OCC(=O)OCC(=O)NCCNC(=O)COC(=O)COc1ccc(Cl)cc1C,3,-3,20*,-5,-1
O=C(Nn1cnnc1)c1ccc([N+](=O)[O-])cc1Cl,0,-23,0,-1,6
CCCCn1c(SCC(=O)N2CCC(C)CC2)nc2cc(S(N)(=O)=O)ccc21,1,nt,nt,nt,nt
O=C(c1ccccc1)c1ccc2nc(-c3ccc(NC(=O)c4ccccc4Br)cc3)[nH]c2c1,-3,-9,-2,-7,2
Cc1c(NS(=O)(=O)c2ccc(F)cc2)c(=O)n(-c2ccccc2)n1C,2,-5,2,-2,25*
CC1(c2nnnn2Cc2ccccc2)CCCCC(=O)N1Cc1cccs1 (configuration not stated),nt,4,0,4,4
O=C1C(Cl)=C(NCCCO)C(=O)c2ccccc21,-17,12,4,-17,-19
S=c1[nH]nc(-c2ccccc2)c2ccccc12,1,-9,-2,7,2
CN(C)C1=NC[C@H](Cc2ccccc2)N1CCCC1CCCC1,6,-9,3,12,23*
C[C@H](CO)N1C[C@H](C)[C@@H](CN(C)Cc2ccc(Cl)c(Cl)c2)Oc2c(NC(=O)Cc3ccccc3)cccc2C1=O,6,1,3,-2,0
Cc1ccn2c(CC(C)(C)C)c(-c3ccc(F)cc3)nc2c1,-5,-6,8,4,22*
